ChEMBL document CHEMBL2163220 (J Med Chem, 2012)
The source made the active and inactive calls. No cut-off for these calls is given here.

Tests used:
[1] = system: CWR22R; experiment: Cytotoxicity against human 22Rv1 cells incubated for 72 hrs by MTT assay; type: functional, cell-based; conditions: 22Rv1, 72 h
Outline: (§1)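 MTT assay run across a panel of prostate cancer cell lines.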

[2] = Cytotoxicity against human C4-2B cells incubated for 72 hrs by MTT assay; type: functional, cell-based; conditions: LNCaP C4-2B; outline: as §1
[3] = system: LNCaP; experiment: Cytotoxicity against human LNCAP cells incubated for 72 hrs by MTT assay; type: functional, cell-based; outline: as §1
[4] = system: PC-3; experiment: Cytotoxicity against human PC3 cells incubated for 72 hrs by MTT assay; type: functional, cell-based; conditions: PC-3, 72 h; outline: as §1
[5] = biological target: T1, Androgen receptor (Homo sapiens) (UniProt P10275); experiment: Antagonist activity at androgen receptor in human LNCaP cells assessed as reduction in DHT-induced PSA expression by luciferase reporter gene assay; type: functional, cell-based
T1 sequence (whole entry): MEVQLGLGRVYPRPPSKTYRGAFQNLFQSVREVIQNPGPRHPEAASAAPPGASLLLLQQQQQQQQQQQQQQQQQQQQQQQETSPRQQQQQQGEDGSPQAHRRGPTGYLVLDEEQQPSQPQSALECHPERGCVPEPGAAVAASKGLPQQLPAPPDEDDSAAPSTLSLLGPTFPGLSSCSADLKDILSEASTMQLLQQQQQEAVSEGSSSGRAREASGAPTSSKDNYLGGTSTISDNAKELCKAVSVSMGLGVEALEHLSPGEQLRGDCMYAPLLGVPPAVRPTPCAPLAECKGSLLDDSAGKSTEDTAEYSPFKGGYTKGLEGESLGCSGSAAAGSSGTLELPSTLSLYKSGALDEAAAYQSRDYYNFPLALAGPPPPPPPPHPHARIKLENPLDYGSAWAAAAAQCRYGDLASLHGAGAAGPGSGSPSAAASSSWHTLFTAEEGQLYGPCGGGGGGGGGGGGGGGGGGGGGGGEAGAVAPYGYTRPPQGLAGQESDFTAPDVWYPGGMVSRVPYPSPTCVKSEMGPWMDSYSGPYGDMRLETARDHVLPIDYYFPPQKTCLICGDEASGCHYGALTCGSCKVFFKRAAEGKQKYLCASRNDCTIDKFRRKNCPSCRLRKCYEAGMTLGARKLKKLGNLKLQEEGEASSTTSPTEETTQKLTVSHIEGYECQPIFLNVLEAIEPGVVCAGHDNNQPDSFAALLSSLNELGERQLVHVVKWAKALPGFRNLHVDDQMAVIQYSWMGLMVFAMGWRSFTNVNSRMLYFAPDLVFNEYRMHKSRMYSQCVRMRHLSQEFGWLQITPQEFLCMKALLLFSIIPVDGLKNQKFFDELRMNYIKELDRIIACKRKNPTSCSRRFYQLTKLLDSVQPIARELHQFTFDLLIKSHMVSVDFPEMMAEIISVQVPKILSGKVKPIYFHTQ
Outline: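 LNCaP cells carrying a PSA-luc reporter were treated with compound at 1 and 2.5 μM in the presence of 1 nM DHT. Fold suppression was calculated relative to 1 nM DHT alone. Run in triplicate.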

[6] = biological target: T1, Androgen receptor (Homo sapiens); experiment: Antagonist activity at androgen receptor in human LNCaP cells assessed as increase in Maspin promoter activity by luciferase reporter gene assay; type: functional, cell-based
Outline: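 LNCaP cells carrying a maspin promoter-luciferase reporter were treated with compound and read by luciferase activity, in triplicate.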

[7] = biological target: T1, Androgen receptor (Homo sapiens); experiment: Antagonist activity at androgen receptor in human LNCaP cells assessed as increase in Maspin protein expression at 1 to 5 uM incubated for 24 hrs by Western blotting
[8] = system: PC-3; experiment: Effect on in Maspin expression in human PC3 cells deficient in wild type androgen receptor at 2.5 uM by luciferase reporter gene assay; type: functional, cell-based
Outline: (§2)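 PC-3 cells were transfected with maspin-luc, with or without cotransfected AR. Cells were exposed to DMSO vehicle or compound at 2.5 and 5 μM. Luciferase activity was measured in triplicate.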

[9] = system: LNCaP; experiment: Induction of apoptosis in human LNCAP cells assessed as PARP cleavage activation incubated for 24 hrs by Western blotting; type: functional, cell-based
Outline: (§3)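 LNCaP cells in complete medium were exposed to DMSO or compound at 1, 2.5 and 5 μM for 24 h. Western blot measured AR, maspin, caspase-3 activation and PARP cleavage, with β-actin as loading control.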

[10] = system: PC-3; experiment: Effect on in Maspin expression in human PC3 cells deficient in wild type androgen receptor at 5 uM by luciferase reporter gene assay; type: functional, cell-based; outline: as §2
[11] = biological target: T1, Androgen receptor (Homo sapiens); experiment: Antagonist activity at androgen receptor in human PC3 cells assessed as increase in Maspin promoter activity at 5 uM by luciferase reporter gene assay; type: functional, cell-based; conditions: PC-3; outline: as §2
[12] = biological target: T1, Androgen receptor (Homo sapiens); experiment: Antagonist activity at androgen receptor in human PC3 cells assessed as increase in Maspin promoter activity at 2.5 uM by luciferase reporter gene assay; type: functional, cell-based; conditions: PC-3; outline: as §2
[13] = system: LNCaP; experiment: Reduction in androgen receptor protein expression in human LNCAP cells incubated for 24 hrs by Western blotting; type: functional, cell-based; outline: as §3
[14] = system: LNCaP; experiment: Induction of apoptosis in human LNCAP cells assessed as caspase-3 activation incubated for 24 hrs by Western blotting; type: functional, cell-based; outline: as §3
[15] = system: PC-3; experiment: Antagonist activity at androgen receptor ARv7 mutant lacking ligand binding domain expressed in human PC3 cells assessed as reduction in DHT-induced receptor transactivation at 1 uM by luciferase reporter gene assay; type: cell-based
Outline: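 AR-v7 (lacks LBD), MMTV-Luc and pRL-TK (Renilla) plasmids transiently transfected into PC-3 cells; cells treated with DMSO vehicle, 0.1 nM DHT, or test compound at 1 μM; transactivation read as luciferase activity (relative luciferase units).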

Cc1coc2c1C(=O)C(=O)c1c-2ccc2c1CC(C)CC2 (stereo unspecified)
IC50 [1]: 8200 nM
IC50 [2]: 300 nM
IC50 [3]: 1700 nM
IC50 [4]: 1900 nM

Cc1coc2c1C(=O)C(=O)c1c-2ccc2c1CCCC2C (stereo unspecified)
IC50 [1]: 11800 nM
IC50 [2]: 400 nM
IC50 [3]: 1200 nM
IC50 [4]: 1200 nM

Cc1coc2c1C(=O)C(=O)c1c-2ccc2c1CCC(C)C2 (stereo unspecified)
IC50 [1]: > 20000 nM
IC50 [2]: 700 nM
IC50 [3]: 3500 nM
IC50 [4]: 2500 nM

Cc1coc2c1C(=O)C(=O)c1c-2ccc2c1COCC2
IC50 [1]: 1500 nM
IC50 [2]: 100 nM
IC50 [3]: 2400 nM
IC50 [4]: 2100 nM

Cc1coc2c1C(=O)C(=O)c1c-2ccc2c1CCCC2
Activity [5]: Dose-dependent effect
Activity [6]: Dose-dependent effect
IC50 [1]: 13500 nM
IC50 [2]: 100 nM
IC50 [3]: 600 nM
IC50 [4]: 1200 nM

Cc1coc2c1C(=O)C(=O)c1c-2ccc2c1CCC2(C)C
IC50 [1]: 7500 nM
IC50 [2]: 400 nM
IC50 [3]: 1000 nM
IC50 [4]: 2400 nM

Cc1coc2c1C(=O)C(=O)c1c-2ccc2c1CCC(C)(C)C2
Activity [5]: Dose-dependent effect
Activity [6]: Dose-dependent effect
IC50 [1]: 8800 nM
IC50 [2]: 500 nM
Activity [7]: Active
Activity [8]: inactive
Activity [9]: Dose-dependent effect
Activity [10]: inactive
IC50 [3]: 700 nM
Activity [11]: Active
Activity [12]: Active
Activity [13]: Dose-dependent effect
Activity [14]: Dose-dependent effect
IC50 [4]: 900 nM

Cc1coc2c1C(=O)C(=O)c1c-2ccc2c1CC(C)(C)CC2
Activity [5]: Dose-dependent effect
Activity [6]: Dose-dependent effect
IC50 [1]: 3200 nM
IC50 [2]: 1200 nM
IC50 [3]: 3200 nM
IC50 [4]: 3600 nM

CC(O)(CS(=O)(=O)c1ccc(F)cc1)C(=O)Nc1ccc(C#N)c(C(F)(F)F)c1 (stereo unspecified)
Activity [15]: inactive

Cc1coc2c1C(=O)C(=O)c1c-2ccc2c1CCCCC2
IC50 [1]: > 20000 nM
IC50 [2]: 1800 nM
IC50 [3]: 3600 nM
IC50 [4]: 6300 nM
